Assay [1] has as its target T1, D(2) dopamine receptor (Homo sapiens, UniProt P14416). The assay can be described thus: Displacement of [3H]-YM-09151-2 from dopamine D2 receptor (unknown origin) in sheep brain striatum membranes after 2 hrs by scintillation counting. Format: cell membranes. Particulars: Ovis aries (sheep). The method in brief:
(§1)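 Sheep striatal membranes (50 mM Tris-HCl pH 7.4, protease inhibitors; 0.2 mg protein/mL) incubated 2 h at room temperature in Tris-HCl with 10 mM MgCl2, 0.8 nM free [3H]YM-09151-2 and rising ligand concentrations; nonspecific binding with 30 μM dopamine. Filtration on PEI-soaked GF/C, scintillation counting; fitted to two-state dimer model. Lines 5 and 6: membranes preincubated 1 h with the named TAT-TM6 peptide first.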
(Loss of bound radioactivity is the signal in a displacement assay; it reports binding, not function.)

Assay [2] deals with T1, D(2) dopamine receptor. The assay can be described thus: Displacement of [3H]-YM-09151-2 from dopamine D2 receptor (unknown origin) in sheep brain striatum membranes preincubated with TAT-TM6 D2R peptide for 1 h before addition of compound and radioligand and measured after 2 hrs by scintillation counting. Format: cell membranes. In outline: as §1
Assay [3] deals with T1, D(2) dopamine receptor. The assay can be described thus: Displacement of [3H]-YM-09151-2 from dopamine D2 receptor (unknown origin) in sheep brain striatum membranes preincubated with TAT-TM6 A2AR peptide for 1 h before addition of compound and radioligand and measured after 2 hrs by scintillation counting. It counts as cell membranes. In outline:
as §1

The target in assay [4] is T1, D(2) dopamine receptor. Nature of the assay: Antagonist activity at human dopamine D2 receptor expressed in CHO cells co-expressing A2A receptor assessed as reduction in sumanirole-induced response after 90 mins by DMR analysis. Format: cell-based. In outline: (§2)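 CHO cells stably co-expressing human A2AR and D2R, seeded 7,000/well 24 h before assay (70–80% confluent). Washed into assay buffer (medium, 20 mM HEPES pH 7.15, 0.1% DMSO, 0.1% BSA), equilibrated 2 h at 24°C; 10 min baseline, antagonist added and read 30 min, then sumanirole (100 nM solution) added and DMR wavelength shift (pm) recorded ≥90 min; expressed as % maximal sumanirole effect.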

Assay [5] addresses T1, D(2) dopamine receptor. The assay can be described thus: Binding affinity to human dopamine D2 receptor transfected in HEK293 cells co-expressing nYFP (1 to 155 residues) and cYFP (156 to 238 residues) at 100 nM after 10 mins by fluorescence complementation assay. It counts as cell-based. In outline:
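HEK-293T cells transiently co-transfected (lipofectamine) with D2R-nYFP and D2R-cYFP; after 48 h, cells in HBSS with 0.1% glucose (20 μg protein, 50,000 cells/well) treated with 100 nM ligand or HBSS for 10 min. Fluorescence read at 530 nm emission, 400 nm excitation; background from cells lacking fusion proteins subtracted.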

Assay [6] addresses T1, D(2) dopamine receptor. Nature of the assay: Antagonist activity at human dopamine D2 receptor expressed in CHO cells co-expressing A2A receptor assessed as reduction in sumanirole-induced response at 0.5 uM after 90 mins by DMR analysis. It counts as cell-based. In outline:
as §2

Assay [7] concerns the target T1, D(2) dopamine receptor. The settings on record: CHO, 1 uM.

Active and inactive are the calls of the source. No cut-off for these calls is given here.

T1 sequence (P14416 whole entry): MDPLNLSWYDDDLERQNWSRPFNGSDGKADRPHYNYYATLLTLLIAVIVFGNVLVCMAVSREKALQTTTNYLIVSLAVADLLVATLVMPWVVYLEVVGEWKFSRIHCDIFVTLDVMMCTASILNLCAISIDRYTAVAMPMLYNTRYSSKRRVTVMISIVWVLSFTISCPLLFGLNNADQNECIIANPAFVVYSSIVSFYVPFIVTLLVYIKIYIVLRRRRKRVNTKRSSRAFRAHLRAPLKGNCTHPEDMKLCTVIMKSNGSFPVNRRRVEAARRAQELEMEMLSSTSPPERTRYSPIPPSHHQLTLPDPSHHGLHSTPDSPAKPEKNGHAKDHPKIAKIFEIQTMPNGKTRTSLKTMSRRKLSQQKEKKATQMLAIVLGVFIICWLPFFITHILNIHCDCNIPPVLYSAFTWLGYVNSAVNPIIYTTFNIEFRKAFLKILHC

For orientation: IC50 means the point on the concentration scale where inhibition reaches its midpoint. With `COC(=O)CN(CC(=O)NCCOCCOCCNC(=O)CCC(=O)Nc1ccc(CCN2CN(c3ccccc3)C3(CCN(CCCC(=O)c4ccc(F)cc4)CC3)C2=O)cc1)CC(=O)NCCOCCOCCNC(=O)CCC(=O)Nc1ccc(CCN2CN(c3ccccc3)C3(CCN(CCCC(=O)c4ccc(F)cc4)CC3)C2=O)cc1`, the K in assay [1] came to 0.021 nM; in assay [2], 1.1 nM; in assay [3], 0.05 nM. For the same molecule, in assay [4], the IC50 was found to be 15 nM. In assay [5], the outcome was inactive. In addition, the inhibition entry in assay [6] is “Active”.

`O=C(O)CCC(=O)Nc1ccc(CCN2CN(c3ccccc3)C3(CCN(CCCC(=O)c4ccc(F)cc4)CC3)C2=O)cc1`: the K in assay [1] is 0.7 nM.

As to `COC(=O)CN(CC(=O)NCCOCCOCCNC(C)=O)CC(=O)NCCOCCOCCNC(=O)CCC(=O)Nc1ccc(CCN2CN(c3ccccc3)C3(CCN(CCCC(=O)c4ccc(F)cc4)CC3)C2=O)cc1`, the K in assay [1] was found to be 0.77 nM; in assay [2], 0.8 nM; in assay [3], 0.8 nM. In addition, the IC50 in assay [4] worked out at 280 nM. The result in assay [5] was inactive.

`O=C(CCCN1CCC2(CC1)C(=O)NCN2c1ccccc1)c1ccc(F)cc1`: the inhibition entry in assay [7] is “Active”.

In assay [1], `COC(=O)CN(CC(=O)NCCCOCCOCCOCCCNC(C)=O)CC(=O)NCCCOCCOCCOCCCNC(=O)CCC(=O)Nc1ccc(CCN2CN(c3ccccc3)C3(CCN(CCCC(=O)c4ccc(F)cc4)CC3)C2=O)cc1` returned a K of 1.5 nM.

On to `COC(=O)CN(CC(=O)NCCCOCCOCCOCCCNC(=O)CCC(=O)Nc1ccc(CCN2CN(c3ccccc3)C3(CCN(CCCC(=O)c4ccc(F)cc4)CC3)C2=O)cc1)CC(=O)NCCCOCCOCCOCCCNC(=O)CCC(=O)Nc1ccc(CCN2CN(c3ccccc3)C3(CCN(CCCC(=O)c4ccc(F)cc4)CC3)C2=O)cc1`, for which the K in assay [1] amounted to 0.07 nM. Also, the inhibition entry in assay [6] is “Active”.

These data come from ChEMBL document CHEMBL4308850, “Design of a True Bivalent Ligand with Picomolar Binding Affinity for a G Protein-Coupled Receptor Homodimer” (J Med Chem, 2018).
